According to ChEMBL document CHEMBL4017500 (J Med Chem, 2017):
Calls of active or inactive are those of the source. The rule behind the calls is not given here.

Tests used:
Klebsiella pneumoniae [1] = test: Effect on growth of Klebsiella pneumoniae isolate Pd1.48 at 100 mg/L after 18 to 20 hrs by broth microdilution assay
In short: (§1)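 Mueller-Hinton broth microdilution per CLSI, triplicate. blaNDM-1 clinical isolates grown from OD600 0.1 to 0.224 (~1–2 × 10^8 CFU/mL), diluted 3 μL into 4997 μL MH, and 100 μL added to 100 μL of compound (100 mg/L) alone. Incubated 37 °C for 18–20 h, then scored for growth.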

Bacteria [2] = test: Binding affinity to bacterial CoCoNDM-1 expressed in Escherichia coli BL21(DE3) assessed as metal stripping at 1 to 2 equiv after 30 mins by UV-Visible spectroscopic method
In short: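 Apo-NDM-1 at 300 μM in 50 mM HEPES, 150 mM NaCl, pH 6.8, loaded with 2 molar equiv CoCl2. […] Absorbance read 300–700 nm at 25 °C as difference spectra against buffer blank, normalized at 700 nm.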

[3] = Selectivity ratio of compound effect for inhibition of bacterial MBP-fused NDM1 expressed in Escherichia coli BL21(DE3) to compound effect for inhibition of human MMP2 (Tyr110 to Asp452 residues) expressed in yeast
Escherichia coli [4] = test: Inhibition of NDM1 in Escherichia coli isolate Ch8.72 assessed as potentiation of imipenem-induced antibacterial activity by measuring imipenem MIC at 100 mg/L after 18 to 20 hrs by broth microdilution assay (reference value: 16 mg/L)
[5] = biological target: Histone deacetylase 1 (Homo sapiens) (UniProt Q13547); test: Inhibition of full length human C-terminal FLAG/His-tagged HDAC1 expressed in baculovirus infected sf9 cells at 50 to 100 uM using HDAC substrate 3 preincubated for 5 mins followed by substrate addition measured after 30 mins by fluorescence assay
Sequence of Histone deacetylase 1 (Homo sapiens) (Q13547 whole entry): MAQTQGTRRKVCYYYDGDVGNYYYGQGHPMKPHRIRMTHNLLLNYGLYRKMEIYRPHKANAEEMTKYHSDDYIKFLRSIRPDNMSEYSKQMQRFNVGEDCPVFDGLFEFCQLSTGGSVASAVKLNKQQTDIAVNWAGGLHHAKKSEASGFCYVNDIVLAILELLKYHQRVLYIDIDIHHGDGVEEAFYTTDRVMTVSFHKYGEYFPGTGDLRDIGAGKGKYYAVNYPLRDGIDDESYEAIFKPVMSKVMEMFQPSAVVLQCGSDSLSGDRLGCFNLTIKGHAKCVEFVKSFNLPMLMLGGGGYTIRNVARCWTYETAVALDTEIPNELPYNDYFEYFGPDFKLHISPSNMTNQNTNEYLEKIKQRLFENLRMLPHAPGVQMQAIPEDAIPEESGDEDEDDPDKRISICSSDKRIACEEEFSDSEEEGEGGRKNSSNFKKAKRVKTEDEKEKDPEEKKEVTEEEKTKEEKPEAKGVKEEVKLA
In short: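 Inhibitor pre-incubated 5 min, then HDAC substrate 3 (20 μM) added, 30 min at 37 °C. Developer added for 15 min at room temperature; fluorescence read at ex/em 360/460 nm. Activity relative to no-inhibitor wells, with 200 μM SAHA as 0%. Run in triplicate.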

Escherichia coli [6] = test: Inhibition of NDM1 in Escherichia coli isolate Ch8.69 assessed as potentiation of imipenem-induced antibacterial activity by measuring imipenem MIC at 100 mg/L after 18 to 20 hrs by broth microdilution assay (reference value: 4 mg/L)
Klebsiella pneumoniae [7] = test: Effect on growth of Klebsiella pneumoniae isolate Pd1.50 at 100 mg/L after 18 to 20 hrs by broth microdilution assay; in short: as §1
[8] = biological target: 72 kDa type IV collagenase (Homo sapiens) (UniProt P08253); test: Inhibition of human MMP2 (Tyr110 to Asp452 residues) expressed in yeast at 50 to 100 uM using Mca-Pro-LeuGly-Leu-Dpa-Ala-Arg-NH2.AcOH as substrate preincubated for 30 mins followed by substrate addition measured after 20 mins by fluorescence assay relative to control
Sequence of 72 kDa type IV collagenase (Homo sapiens) (P08253 110-660 limits assumed): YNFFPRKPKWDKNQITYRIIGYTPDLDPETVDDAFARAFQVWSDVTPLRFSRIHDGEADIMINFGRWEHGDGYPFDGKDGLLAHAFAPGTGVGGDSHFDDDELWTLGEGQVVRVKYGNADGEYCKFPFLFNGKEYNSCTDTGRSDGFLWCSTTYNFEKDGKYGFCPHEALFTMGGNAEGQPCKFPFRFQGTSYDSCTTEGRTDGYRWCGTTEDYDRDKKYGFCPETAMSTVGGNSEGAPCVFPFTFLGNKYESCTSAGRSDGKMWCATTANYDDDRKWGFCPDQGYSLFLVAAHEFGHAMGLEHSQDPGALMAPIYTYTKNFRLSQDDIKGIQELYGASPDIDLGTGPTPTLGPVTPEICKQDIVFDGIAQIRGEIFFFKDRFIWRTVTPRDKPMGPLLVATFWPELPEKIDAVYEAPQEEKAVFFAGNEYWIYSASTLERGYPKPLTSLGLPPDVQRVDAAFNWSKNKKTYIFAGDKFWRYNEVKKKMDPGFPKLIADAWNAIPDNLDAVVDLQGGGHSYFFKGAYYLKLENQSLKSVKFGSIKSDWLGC
In short: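 Human recombinant MMP-2 (1.16 U/well) or MMP-12 (0.007 U/well) in 50 mM HEPES, 10 mM CaCl2, 0.05% Brij-35, pH 7.5. Enzyme and inhibitor pre-incubated 30 min at 37 °C, then OmniMMP fluorogenic substrate (4 μM) added. Fluorescence rise followed 20 min at ex/em 320/400 nm. Activity relative to no-inhibitor wells, with 200 μM NSA as 0%. Run in triplicate.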

Bacteria [9] = test: Binding affinity to bacterial NDM-1 expressed in Escherichia coli BL21(DE3) assessed as Zn2+ stripping at 24 uM after 30 mins by equilibrium dialysis method relative to control
In short: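 NDM-1 (8 μM final) in 50 mM HEPES pH 7.5 mixed with compound at 0–128 μM for 30 min. Then dialyzed 4 h against metal-free 50 mM HEPES pH 7.5. Residual Zn(II) measured by ICP-AES at 213.856 nm.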

HEK293 = test: Cytotoxicity against HEK293 cells assessed as reduction in cell viability up to 400 uM after 4 to 24 hrs by Cell-titer blue reagent based spectrophotometric assay; details: human
In short: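 HEK293 cells seeded at 10,000/well 12 h before treatment. Exposed to compound or DMSO vehicle for 4 or 24 h in DMEM with 10% serum and penicillin-streptomycin, n=6 per treatment per time point. Cell-Titer Blue added for 1 h, fluorescence read at 536ex/595em. Viability relative to vehicle (=1.0); ANOVA with Tukey post-hoc.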

Nc1cccc(-c2cc(C(=O)O)nc(C(=O)O)c2)c1
Activity (Klebsiella pneumoniae [1]): Non-Toxic | Activity (Bacteria [2]): Active | Selectivity ratio [3]: 100 to 1000 | MIC (Escherichia coli [4]): 0.5 µg/mL | inhibition [5]: < 50% | MIC (Escherichia coli [6]): 0.5 µg/mL | Activity (Klebsiella pneumoniae [7]): Non-Toxic | inhibition [8]: < 50% | Activity (Bacteria [9]): 10 to 20% | Activity (HEK293): Non-Toxic
